Screening results: PubChem BioAssay, several laboratories
An excerpt weighted towards active compounds, which were near 0.6% of everything screened.
GSK3beta inhib – human GSK3beta kinase inhibition; 300,000 tested, 0.038% active; P49841; GST-GSK3beta kinase, ADP-Glo luminescence, 60 min; active compounds read low; activity score (negative = inhibition), % at 10 µM; AID 2097;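 active means more than half of replicate wells score below -50%, meaning over 50% inhibition versus plate controls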
Target sequence (P49841 whole entry, looked up): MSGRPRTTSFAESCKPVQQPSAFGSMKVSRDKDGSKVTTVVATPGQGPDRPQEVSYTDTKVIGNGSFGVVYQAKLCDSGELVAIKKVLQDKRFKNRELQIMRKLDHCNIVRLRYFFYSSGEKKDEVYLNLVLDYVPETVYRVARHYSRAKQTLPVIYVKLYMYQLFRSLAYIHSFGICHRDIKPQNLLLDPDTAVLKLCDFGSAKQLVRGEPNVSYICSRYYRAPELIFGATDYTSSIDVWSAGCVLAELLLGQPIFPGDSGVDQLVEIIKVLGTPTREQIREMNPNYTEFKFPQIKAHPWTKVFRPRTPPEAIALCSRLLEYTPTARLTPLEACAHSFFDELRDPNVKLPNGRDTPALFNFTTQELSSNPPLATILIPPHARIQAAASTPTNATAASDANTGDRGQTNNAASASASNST
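Assay system: GST-tagged human GSK3beta kinase, cell-free; Input: 1.6 ng GSK3beta; Medium: Tris/MgCl2 kinase buffer; Timing: 60 min enzyme reaction, room temperature; Signal: ADP-Glo luminescence quantifying ADP generated by kinase; Evaluation: score relative to plate controls; Benchmarks: DMSO neutral wells and GW8510 at 20 µM as positive.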
GSK3A inh – blocks human GSK-3 alpha kinase; P49840; ADP-Glo luminescence, 60 min; inhibition, % at 10 µM; 320,000 tested, 0.1% active; AID 2650;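 active means more than half of replicates show inhibition above 20%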;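 further: GST-tagged GSK-3 alpha with peptide substrate and 25 µM ATP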
PolyA inh – inhibitors of polyadenylation in S. cerevisiae; S. cerevisiae SKY197-pL101 polyadenylation reporter, beta-gal luminescence; efflux-impaired pdr1/pdr3 knockout yeast; score 100 = 6 SD above DMSO; activity score, % at 12 µM; 300,000 tested, 0.02% active;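 active means lowest replicate activity score at least 50, where 100 means six control SD above control mean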;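 further: yeast exposed to compound for 9 h at 30 °C; higher score means more reporter readthrough which indicates perturbed polyadenylation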
STK33 kinase inh – blocks human STK33 kinase activity. 320,000 tested, 0.073% active. inhibition, % at 10 µM. AID 2661. purified STK33, MBP phosphorylation, ADP-Glo luminescence;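 active means inhibition at or above 25%, using the most active replicate where run in duplicate; inactive means inhibition below 25%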
Efflux pump inh – antifungal efflux pump inhibition, Nile Red retention. S. cerevisiae Candida pump triplex. inhibition, % at 10 µM. 330,000 tested, 0.44% active;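 active means plate passing quality check with inhibition over a set limit, or well fluorescence over plate mean plus 4 SD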;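 further: Nile Red retained in pooled yeast measured as flow cytometry median fluorescence; higher means more Nile Red kept so more efflux inhibition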
Cmpd fluor yeast – flagged as fluorescent in efflux inhibitor counter-screen; 1,700 tested, 4% active; AID 588517; S. cerevisiae AD/pABC3, compound fluorescence, flow cytometry; shares compounds with Efflux pump inh; fluorescence ratio to DMSO, % at 10 µM;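 active means fluorescence ratio to DMSO above its plate's cutoff, the plate mean ratio plus 5 SD, cut at about 210% in these data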;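 further: unstained yeast with no Nile Red so the signal is compound autofluorescence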
CaMdr1 efflux inh – Candida Mdr1 efflux pump inhibition | shares compounds with Efflux pump inh | S. cerevisiae AD/CaMDR1, Nile Red efflux, flow cytometry | inhibition, % at 10 µM | 1,700 tested, 1% active; in the data active means inhibition above about 26%;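 further: higher means more Nile Red retained so more efflux inhibition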
Cdr2 pump inh – Candida Cdr2 efflux pump inhibition; AID 588520; S. cerevisiae AD/CaCDR2, Nile Red retention, flow cytometry; Nile Red retention ratio vs DMSO, % at 10 µM; shares compounds with Efflux pump inh; 1,700 tested, 4% active; in the data active means Nile Red retention ratio vs DMSO above about 190%;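 further: higher ratio means more blocking of Cdr2 efflux of the dye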
Cdr1 pump inh – Candida Cdr1 efflux pump inhibition; S. cerevisiae AD/CaCDR1, Nile Red efflux, flow cytometry; shares compounds with Efflux pump inh; inhibition, % at 10 µM; 1,700 tested, 1% active;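 active means inhibition above the screen-wide mean plus twice its standard deviation, cut at about 32% in these data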
A number is an active result; n = inactive; x = no result shown; + = active, no number.

SMILES	GSK3beta inhib	GSK3A inh	PolyA inh	STK33 kinase inh	Efflux pump inh	Cmpd fluor yeast	CaMdr1 efflux inh	Cdr2 pump inh	Cdr1 pump inh
O=C(O)c1ccccc1NS(=O)(=O)c1cccc2nsnc12	n	n	n	n	0.7	n	n	n	n
N#C/C(=C\c1ccccn1)c1nc2ccccc2s1	n	n	n	n	1.6	n	n	247	n
CCN1C(=O)CSc2ccc(C(=O)NC3CCCCC3)cc21	n	x	n	n	n	x	x	x	x
Cc1ccc(CN2C(=O)C(CC(C)C)Nc3ncnc(N4CCN(c5ccccc5)CC4)c32)cc1 (stereo not drawn)	x	n	x	n	n	n	n	n	n
Cc1cc(O)c(N)c(C)c1Cl	n	n	n	n	0.8	n	n	n	n
CCC1Nc2ncnc(N3CCN(c4ccccn4)CC3)c2N(Cc2ccc(Cl)cc2)C1=O (stereo not drawn)	n	n	n	n	n	x	x	x	x
CC(C)(C)c1ccc(C(=O)N/C(=C\c2ccco2)C(=O)Nc2ccccc2C(=O)O)cc1	n	n	n	n	n	x	x	x	x
S=C(NCc1ccccc1)N1CCc2ccccc2C1	n	n	n	n	n	n	n	n	n
OCC[n+]1ccc(/C=C/c2c[nH]c3ccccc23)cc1	n	n	n	n	2.5	429	n	n	n
COc1ccc(-c2[nH]n(-c3ccc([N+](=O)[O-])cc3)c(=O)c2C=NCc2ccc(F)cc2)cc1	n	n	n	n	n	x	x	x	x
O=C(Cn1cncn1)NCc1cccc2ccccc12	n	n	n	n	0.9	n	n	n	n
CCn1c(C(=O)N2CCCC(C(=O)NCCCc3ccccc3)C2)cc2sccc21 (stereo not drawn)	n	n	n	n	n	x	x	x	x
NC(=O)C1CCN(c2nc(-c3ccccc3F)cs2)CC1	x	n	x	n	7.5	n	n	n	n
COc1cc2sc3cc(NCCCN4CCOCC4)ccc3c(=O)c2cc1OC	x	n	x	n	n	x	x	x	x
Clc1ccccc1CSc1nncn1NC/C=C/c1ccccc1	n	n	n	n	7.6	n	n	n	n
Cc1ccc(CCNC(=O)CCCn2nc(C)c3c(C)n(-c4ccc(C)cc4)nc3c2=O)cc1	n	n	n	n	n	n	n	n	n
O=C(CCC1CCCC1)NNC(=O)COc1ccc(Br)cc1	x	n	x	n	n	x	x	x	x
Cc1ccc(-c2nnc3ccc(SC(C)C(=O)O)nn23)cc1 (stereo not drawn)	n	n	n	n	n	x	x	x	x
O=C(NCc1ccc(OC(F)(F)F)cc1)C1CC(c2cccc(F)c2)=NO1 (stereo not drawn)	n	n	n	n	n	x	x	x	x
O=[N+]([O-])c1cc(/C=N\Nc2ccccn2)ccc1Cl	n	n	n	n	0.9	n	n	197.4	n
C/C=C(\C)CN1CCN(c2ccc(C)cc2)CC1	n	n	n	n	0.4	n	n	n	n
CN(C)N1C(N)=C(C#N)C(c2cccc(Cl)c2)C2=C1CCCC2=O (stereo not drawn)	n	n	n	n	n	x	x	x	x
COc1ccccc1CNS(=O)(=O)c1ccc2c(c1)CC(C)N2C(=O)C1CCC1 (stereo not drawn)	n	n	n	n	n	n	n	n	n
CCCCN1C(N)=NC[C@H]1Cc1ccc(O)cc1	n	n	n	n	n	n	n	n	n
Cc1ccc2c(c1)N(C)/C(=C/c1cccc[n+]1C)S2	n	n	n	n	1.2	n	n	n	n
SMILES	GSK3beta inhib	GSK3A inh	PolyA inh	STK33 kinase inh	Efflux pump inh	Cmpd fluor yeast	CaMdr1 efflux inh	Cdr2 pump inh	Cdr1 pump inh
Cc1ccccc1NC(=O)CCC(=O)N/N=C/c1cc([N+](=O)[O-])ccc1O	n	n	n	n	n	x	x	x	x
Cc1ccc(C2=NN(CC(=O)NCc3ccccn3)C(=O)CC2)cc1	n	n	n	n	7.6	n	n	n	n
COc1ccccc1OCC(=O)Nc1cc(C(F)(F)F)ccc1-n1cncn1	n	n	n	n	n	x	x	x	x
O=C(Oc1ccc2c(=O)c(Oc3ccc4ccccc4c3)coc2c1)c1cncc(Br)c1	n	n	n	n	1.2	n	n	n	n
O=C(NC(=O)c1ccccc1)Nc1ccc(Cl)cn1	n	n	n	n	0.4	n	n	n	n
CCCCn1c(=N)n(CC(O)COc2ccc(C)cc2)c2ccccc21 (stereo not drawn)	n	n	n	n	1.2	n	n	n	n
Nc1c2c(nc3ccccc13)N(C1CCCCC1)CC2	n	n	n	n	n	x	x	x	x
N#Cc1ccc(NCC(=O)Nc2ccc(S(=O)(=O)N3CCCCC3)cc2)cc1	x	n	x	n	n	x	x	x	x
CC(=O)Nc1sc2c(c1C(c1ccc(Cl)cc1)N1CCOCC1)CCCC2 (stereo not drawn)	n	n	n	n	1.5	n	n	n	n
COc1ccc(CNC(=O)C(C)n2nc(C)c3c(C)n(-c4ccc(C)cc4)nc3c2=O)cc1 (stereo not drawn)	n	n	n	n	n	n	n	n	n
O=C(CN1CCN(C(=O)N2CCOCC2)CC1)Nc1ccc(Br)cc1	n	n	n	n	17	n	n	n	n
Cc1cc2nc3ccc(N(C)C)cc3nc2cc1N	n	n	n	n	1.6	n	n	n	n
O=C(COC(=O)c1cc([N+](=O)[O-])ccc1N1CCOCC1)Nc1ccccc1OC(F)F	n	n	n	n	n	x	x	x	x
CN(C)c1ccc(/C=C/C=C2/SC(=S)N(c3ccccc3)C2=O)cc1	n	x	n	n	2.4	+	n	547	n
COc1ccc(CN2C(=O)C(C)Nc3ncnc(N4CCN(c5ccccc5)CC4)c32)cc1 (stereo not drawn)	x	n	x	n	n	n	n	n	n
CCOc1ccc(C(=O)Nc2cccc(-c3nc4cccnc4o3)c2)cc1Cl	n	n	n	n	1.0	n	n	n	n
O=C(/C=C/c1ccccc1Cl)NCc1ccccc1	n	n	n	n	n	x	x	x	x
CC(=O)Nc1ccc(S(=O)(=O)N2CCN=C2SCc2ccc(F)cc2)cc1	n	n	n	n	1.4	n	n	n	n
S=C(Nc1ccc(Cl)cc1)Nc1cccc2cnccc12	n	n	n	n	n	x	x	x	x
CCn1nnc(NC(=O)c2ccco2)n1	n	n	n	n	n	x	x	x	x
